Compound activity deposited in PubChem by several laboratories.
WT yeast gro inh: growth inhibition of WT yeast, mitochondrial fusion screen; inhibition, % at 10 µM; actives 2.1% (n = 190,000); mitochondrial fusion phenotypic screen, WT strain; in the data active = inhibition above about 58%; tested in S. cerevisiae
Lmaj promast: Leishmania major promastigote growth inhibition; inhibition, % at 10 µM; Leishmania major promastigotes, resazurin fluorescence viability; actives 9% (n = 200,000); AID 1063; in the data active = inhibition above about 50%;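 also: promastigotes grown with compound for 44 hours at 28 °C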
PMI activator: activators of human phosphomannose isomerase | purified human PMI, coupled resazurin fluorescence, 20 min; hits give high values; 1 = vehicle control, 0 substrate-free wells | P34949 | activation factor at 20 µM | actives 0.005% (n = 190,000);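 active = activation factor of 2 or more at 20 µM, relative to plate controls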
Target sequence (P34949 whole entry, looked up): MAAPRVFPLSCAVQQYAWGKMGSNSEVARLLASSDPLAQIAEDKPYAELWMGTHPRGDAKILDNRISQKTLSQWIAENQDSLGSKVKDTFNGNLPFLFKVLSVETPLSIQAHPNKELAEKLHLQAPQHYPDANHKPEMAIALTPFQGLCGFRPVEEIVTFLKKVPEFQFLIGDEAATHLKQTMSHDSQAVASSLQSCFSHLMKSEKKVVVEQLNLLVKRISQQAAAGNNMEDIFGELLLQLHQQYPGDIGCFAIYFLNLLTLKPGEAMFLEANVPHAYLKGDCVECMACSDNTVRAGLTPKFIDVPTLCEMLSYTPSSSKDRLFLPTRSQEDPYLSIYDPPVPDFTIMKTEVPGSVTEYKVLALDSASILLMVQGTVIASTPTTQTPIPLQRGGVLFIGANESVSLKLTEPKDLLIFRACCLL
PMI act satM6P: increases human PMI activity with near-saturating mannose 6-phosphate | P34949 | coupled PMI enzyme assay, resazurin fluorescence, 20 min; hits give high values; 1 = untreated enzyme, 0 = substrate-free blank | actives 0.34% (n = 190,000) | activation factor at 20 µM;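 active = activation factor of 2 or more at 20 µM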
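assay system = human phosphomannose isomerase with PGI, G6PDH, diaphorase coupling enzymes | quantity = 15 ng/mL PMI | incubation = enzyme reaction with compound 20 min at room temperature | medium = HEPES pH 7.4 buffer with MgCl2 and Tween-20 | compound dosing = one concentration, 20 µM, in 1% DMSO | measured by = Diaphorase-driven resazurin-to-resorufin fluorescence, excitation 544, emission 590 nm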
Diaphorase act: activates diaphorase or chemically reduces, flagging diaphorase assay artifacts | Diaphorase/resazurin coupled assay, resorufin fluorescence, 16 min; hits give high values; 1 = vehicle wells, 0 = NADH-free wells | activation factor at 20 µM | actives 0.005% (n = 190,000);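 active = diaphorase activity raised at least twofold by the compound at 20 µM; inactive = activation factor below 2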
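Measured by – red resorufin fluorescence at 544/590 nm excitation/emission · Test system – Clostridium kluyveri diaphorase, purified enzyme · Incubation – reaction time 16 min, room temperature · Buffer or medium – 50 mM HEPES pH 7.4 with 4.542 mM MgCl2, 0.005% Tween 20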
Starred values were filed as active, the others as inactive; . = no result given. The list is not random: actives were taken first. Their share in the collection is about 10%.

SMILES | WT yeast gro inh | Lmaj promast | PMI activator | PMI act satM6P | Diaphorase act
CC[N+](CC)(CC)C/C=C/CN1CCCCC1 | -15.4 | 58.4* | 1 | 1 | 1
C=CCNc1ncnc2c1[nH]c1ccc(C)cc12 | -4.6 | 82.9* | 1 | 1 | 1
CCNC(=O)CCCOc1ccc(Cl)cc1Cl | 18.6 | -0.9 | 1 | 1 | 0.9
CC(C)Cc1nc(N2CCN(C(=O)c3ccccc3)CC2)c(C#N)c2c1CCC2 | 72.6* | 40.4 | 0.9 | 0.9 | 0.9
CCOc1ccc(OCC)c(-c2c(=O)n(OCc3ccccc3C(=O)OC)c3ccccc3[n+]2[O-])c1 | 25.5 | 78.9* | 1 | 1 | 0.8
CN(C(=O)c1cccc(COc2ccc(Cl)cc2Cl)c1)c1ccccc1 | 76.6* | 27.4 | 0.8 | 0.9 | 0.9
CCCCN(C(=O)c1cccc2c(=O)c(C)c(-c3ccccc3)oc12)c1ccccc1 | 78.0* | 72.9* | 0.9 | 1 | 0.9
CCOC1(C)OCC(=O)[C@]2(CCC3C4CCC5=CC(=O)C=CC5(C)C4C(=O)CC32C)O1 (stereo not given in full) | -9.5 | -0.1 | 0.9 | 0.9 | 1
O=[N+]([O-])c1ccc(/C=N/NS(=O)(=O)c2ccc(Cl)cc2)o1 | -15.5 | 53.4* | 1.6 | 2.2* | 0.9
CC1CCC2C(=O)N(c3ccc(C(=O)NCc4ccccc4)cc3)C(=O)C2C1 (stereo not given) | 1.9 | -9.6 | 1 | 0.9 | 0.8
COc1ccc(OC)c(-n2c(SCC(=O)NCc3ccco3)nnc2-c2c[nH]c3ccccc23)c1 | -13.2 | 96.3* | 0.9 | 0.9 | 0.7
Cc1nn(-c2ccccc2)c(N2CCCC2)c1/C=C1\N=C(c2ccc(OC(C)C)cc2)OC1=O | -1.9 | -3.8 | 0.8 | 0.9 | 0.8
Cc1ccc(CC(=O)Nc2nc3c(s2)CCCC3)cc1 | 31.0 | -0.9 | 0.9 | 1 | 0.8
COC(=O)c1c(C)[nH]c(C)c1-c1ccc(C)cc1 | -5.5 | 93.6* | 0.9 | 1 | 0.8
COc1ccccc1N1CCN(Cc2cc(Br)c(O)c3ncccc23)CC1 | 7.4 | 100.4* | 0.7 | 0.6 | 0.4
CC1CC(C)(C)Nc2ccc(N=O)cc21 (stereo not given) | 74.8* | 100.5* | 0.9 | 0.7 | 0.7
Cc1ccc(OCCN2CCCCCC2)c(C)c1 | 13.4 | 95.7* | 0.8 | 0.8 | 0.9
COc1ccccc1N(CC(=O)N/N=C/c1c(O)ccc2ccccc12)S(C)(=O)=O | -5.2 | 98.9* | 1 | 1.1 | 0.7
COc1cc(C2C(C#N)=C(C)NC(C)=C2C#N)cc(OC)c1OC | 0.3 | -4.1 | 1 | 1 | 1
Cc1ccc(CNC(=O)C2CCN(S(=O)(=O)c3cnc[nH]3)CC2)cc1 | 3.4 | -4.1 | 1 | 1 | 0.9
CN(Cc1ccccc1)C(=O)C(C(=O)c1ccc(F)cc1)n1cc(Cl)ccc1=O (stereo not given) | 3.7 | 6.8 | 1.1 | 0.9 | 1
O=C(CNS(=O)(=O)c1ccc(Br)cc1)N1CCOCC1 | 11.9 | -3.2 | 1 | 1 | 0.9
C=CCn1c(CNc2ccccc2)nnc1SCC(=O)N/N=C/c1ccccc1O | -0.9 | 96.9* | 1.1 | 1.1 | 1
Cn1c(=O)c2c(nc(NCc3cccnc3)n2Cc2ccccc2Cl)n(C)c1=O | 6.0 | 17.4 | 0.9 | 0.9 | 1
O=C(c1cccc(S(=O)(=O)NCc2ccccc2)c1)N1CCN(Cc2ccccc2)CC1 | -7.8 | 11.7 | 0.9 | 1 | 0.9
SMILES | WT yeast gro inh | Lmaj promast | PMI activator | PMI act satM6P | Diaphorase act
Cc1ccsc1/C=N/Nc1nc2ccccc2[nH]1 | 12.5 | 49.7 | 1.1 | 1.1 | 1
COc1cc(CNCCc2ccccc2)cc(Cl)c1OCc1ccccc1 | 81.9 | 91.1* | 1 | 1 | 1.4
O=C(NC(c1ccccc1)c1cc(Cl)c2cccnc2c1O)c1cccnc1 (stereo not given) | -11.6 | 98.0* | 1 | 0.8 | 0.9
CC(C)Oc1ccc(CCc2n[nH]c(=S)n2-c2ccccc2)cc1 | -4.4 | -5.0 | 1 | 0.9 | 0.8
COc1ccc(-c2c(C)nn(Cc3ccccc3)c2N)cc1 | 8.9 | 6.4 | 1 | 1 | 0.9
CCc1ccc(/C=C2\SC(=S)N(CCC(=O)N3CCN(C)CC3)C2=O)cc1 | 7.9 | 98.8* | 1 | 0.9 | 1
COc1ccc(C(C#N)Nc2ccccc2)cc1 (stereo not given) | -5.6 | -0.7 | 0.9 | 0.9 | 0.9
COc1ccc(CCN(Cc2cc3ccc(C)cc3n3nnnc23)C(C)=O)cc1OC | -4.2 | 10.3 | 0.9 | 0.9 | 0.8
O=C(COc1ccccc1)NC1CCSC1=O (stereo not given) | 3.6 | -7.6 | 1 | 1.1 | 1.2
